According to ChEMBL document CHEMBL1140926, “Novel indazole non-nucleoside reverse transcriptase inhibitors using molecular hybridization based on crystallographic overlays” (J Med Chem, 2009):

Tests used:
[1] = target: Human immunodeficiency virus type 1 reverse transcriptase (Human immunodeficiency virus 1, UniProt Q72547); experiment: Inhibition of RNA-dependent DNA polymerase activity of wild type HIV1 reverse transcriptase
[2] = tested on: Human immunodeficiency virus 1; experiment: Antiviral activity against HIV1 NL4-3 in HeLaP4 reporter cell assessed as virus replication by FluorAceTM beta-galactosidase reporter assay; format: functional, organism-based; details: Human immunodeficiency virus 1, NL4-3, HeLaP4
Summary of the method: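 Antiviral IC50 reported as the geometric mean of at least three independent experiments, with standard deviation given.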

[3] = Metabolic stability in human hepatocytes assessed as half life; format: ADME, cell-based, Liver, Hepatocyte
[4] = target: Human immunodeficiency virus type 1 reverse transcriptase (Human immunodeficiency virus 1, UniProt Q72547, Y181C); experiment: Inhibition of RNA-dependent DNA polymerase activity of HIV1 reverse transcriptase Y181C mutant
[5] = Cytotoxicity against human HeLaP4 cells; format: cell-based
[6] = Metabolic stability in human liver microsomes assessed as half life; format: ADME, Microsome
[7] = target: Human immunodeficiency virus type 1 reverse transcriptase (Human immunodeficiency virus 1, UniProt Q72547, K103N); experiment: Inhibition of RNA-dependent DNA polymerase activity of HIV1 reverse transcriptase K103N mutant

SMILES: Cc1n[nH]c2cccc(Oc3cc(C#N)cc(C#N)c3)c12
- IC50 [1]: 332 nM

SMILES: Cc1n[nH]c2ccc(F)c(Oc3cc(C#N)cc(C#N)c3)c12
- IC50 [2]: 14 nM
- half-life [3]: > 6 h
- IC50 [4]: 145 nM
- IC50 [1]: 50 nM
- CC50 [5]: > 100000 nM
- half-life [6]: > 2 h

SMILES: Cc1n[nH]c2ccc(Cl)c(Oc3cc(C#N)cc(C#N)c3)c12
- IC50 [1]: 399 nM

SMILES: CCc1n[nH]c2ccc(F)c(Oc3cc(C#N)cc(C#N)c3)c12
- IC50 [2]: 4.6 nM
- half-life [3]: > 6 h
- IC50 [7]: 183 nM
- IC50 [4]: 32 nM
- IC50 [1]: 25 nM
- CC50 [5]: > 100000 nM
- half-life [6]: > 2 h

SMILES: CC(C)c1nc(COC(N)=O)n(Cc2ccncc2)c1Sc1cc(Cl)cc(Cl)c1 [CAPRAVIRINE]
- IC50 [2]: 0.5 nM
- half-life [6]: 0.125 h

SMILES: COCc1n[nH]c2cccc(Oc3cc(C#N)cc(C#N)c3)c12
- IC50 [1]: 1670 nM

SMILES: CCc1n[nH]c2cccc(Oc3cc(C#N)cc(C#N)c3)c12
- IC50 [1]: 112 nM

SMILES: CNCc1n[nH]c2cccc(Oc3cc(C#N)cc(C#N)c3)c12
- IC50 [1]: > 30000 nM

SMILES: O=C1Nc2ccc(Cl)cc2[C@@](C#CC2CC2)(C(F)(F)F)O1 [EFAVIRENZ]
- IC50 [2]: 0.4 nM

SMILES: Cc1n[nH]c2c(CO)ccc(Oc3cc(C#N)cc(C#N)c3)c12
- IC50 [2]: 14 nM
- half-life [3]: 0.183 h
- IC50 [7]: 1270 nM
- IC50 [1]: 71 nM
- CC50 [5]: > 100000 nM
- half-life [6]: > 2 h
